In ChEMBL document CHEMBL2086379, “Novel pyrimidopyrimidine derivatives for inhibition of cellular proliferation and motility induced by h-prune in breast cancer” (Eur J Med Chem, 2012):
Calls of active or inactive are those of the source. No cut-off for these calls is given here.

Experiments:
[1] = target: T1, Exopolyphosphatase PRUNE1 (Homo sapiens, UniProt Q86TP1); experiment: Inhibition of purified human prune assessed as reduction of cAMP-phosphodiesterase activity by SPA
T1 sequence (Q86TP1 whole entry): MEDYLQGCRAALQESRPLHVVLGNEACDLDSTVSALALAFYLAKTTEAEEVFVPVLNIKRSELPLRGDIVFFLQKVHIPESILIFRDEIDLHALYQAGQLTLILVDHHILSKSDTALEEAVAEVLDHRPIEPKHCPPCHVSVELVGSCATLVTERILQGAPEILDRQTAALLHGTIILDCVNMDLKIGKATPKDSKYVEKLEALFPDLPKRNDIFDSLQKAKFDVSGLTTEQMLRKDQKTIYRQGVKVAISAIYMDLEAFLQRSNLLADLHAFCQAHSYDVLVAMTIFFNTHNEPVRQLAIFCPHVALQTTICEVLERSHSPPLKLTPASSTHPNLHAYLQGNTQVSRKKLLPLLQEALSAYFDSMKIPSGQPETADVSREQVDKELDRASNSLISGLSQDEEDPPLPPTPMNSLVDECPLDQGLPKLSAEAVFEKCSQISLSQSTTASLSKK

[2] = Inhibition of cell proliferation of human MDA-MB-231T cells expressing human-prune assessed as cell index levels at 50 uM measured 24 hrs post dose by xCelligence system based real time cell analysis method (reference value: 1.777 cell index); type: functional
Method in brief: (§1)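 Compound or DMSO added once when cell index reached 1.0–1.2 (50–60% confluence). CI read every 5 min for up to 54–56 h at 37 °C, 5% CO2, normalised to time of addition. Compounds at 50 µM (dose-response runs also 100 µM). Two independent experiments; Student's t test.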

Homo sapiens [3] = organism: Homo sapiens; experiment: Inhibition of cell motility in human MDA-MB-231T cells expressing human-prune at 8 uM by 2D cell migration assay; type: functional, cell-based
[4] = target: T2, Exopolyphosphatase PRUNE1 (Homo sapiens) (UniProt Q86TP1); experiment: Inhibition of human prune expressed in human MDA-435-c100 cells at 1 uM assessed as reduction of cAMP-phosphodiesterase activity using whole cell protein extracts by SPA; type: cell-based
T2 sequence (whole entry): T1 sequence (Q86TP1 whole entry)

Homo sapiens [5] = organism: Homo sapiens; experiment: Inhibition of cell proliferation of human MDA-MB-231T cells expressing human-prune assessed as cell index levels at 50 uM measured 5 hrs post dose by xCelligence system based real time cell analysis method; type: functional; method in brief: as §1
[6] = target: T1, Exopolyphosphatase PRUNE1; experiment: Inhibition of human prune assessed as reduction of cAMP-phosphodiesterase activity
Homo sapiens [7] = organism: Homo sapiens; experiment: Inhibition of cell proliferation of human MDA-MB-231T cells expressing human-prune assessed as cell index levels at 50 uM measured 9 to 54 hrs post dose by xCelligence system based real time cell analysis method; type: functional; method in brief: as §1

Row | IC50 [1] | inhibition [4] | IC50 [6] | SMILES | Activity [2] | inhibition (Homo sapiens [3]) | inhibition (Homo sapiens [5]) | inhibition (Homo sapiens [7])
1 | 210 nM | Active | – | COc1ccc(CNc2nc(N(CCO)CCO)nc3c(NCc4ccc(OC)cc4)nc(N(CCO)CCO)nc23)cc1 | 1.185 | Active | inactive | –
2 | – | – | 780 nM | OCCN(CCO)c1nc(N2CCCCC2)c2nc(N(CCO)CCO)nc(N3CCCCC3)c2n1 [DIPYRIDAMOLE] | 1.472 | Active | inactive | Active
